Assays:
[1] = biological target: Epidermal growth factor receptor (Homo sapiens, UniProt P00533); experiment: Inhibition of human EGFR after 1 hr using [gamma-32P]ATP
[2] = biological target: Proto-oncogene tyrosine-protein kinase Src (Homo sapiens, UniProt P12931); experiment: Inhibition of Src (unknown origin) by radiometric protein kinase assay
[3] = biological target: Vascular endothelial growth factor receptor 3 (Homo sapiens, UniProt P35916); experiment: Inhibition of VEGFR3 (unknown origin) by radiometric protein kinase assay
[4] = biological target: Platelet-derived growth factor receptor beta (Homo sapiens, UniProt P09619); experiment: Inhibition of PDGFR-beta (unknown origin) by radiometric protein kinase assay
[5] = biological target: RAF proto-oncogene serine/threonine-protein kinase (Homo sapiens, UniProt P04049); experiment: Inhibition of Raf (unknown origin) by radiometric protein kinase assay
Sequence of RAF proto-oncogene serine/threonine-protein kinase (P04049 whole entry): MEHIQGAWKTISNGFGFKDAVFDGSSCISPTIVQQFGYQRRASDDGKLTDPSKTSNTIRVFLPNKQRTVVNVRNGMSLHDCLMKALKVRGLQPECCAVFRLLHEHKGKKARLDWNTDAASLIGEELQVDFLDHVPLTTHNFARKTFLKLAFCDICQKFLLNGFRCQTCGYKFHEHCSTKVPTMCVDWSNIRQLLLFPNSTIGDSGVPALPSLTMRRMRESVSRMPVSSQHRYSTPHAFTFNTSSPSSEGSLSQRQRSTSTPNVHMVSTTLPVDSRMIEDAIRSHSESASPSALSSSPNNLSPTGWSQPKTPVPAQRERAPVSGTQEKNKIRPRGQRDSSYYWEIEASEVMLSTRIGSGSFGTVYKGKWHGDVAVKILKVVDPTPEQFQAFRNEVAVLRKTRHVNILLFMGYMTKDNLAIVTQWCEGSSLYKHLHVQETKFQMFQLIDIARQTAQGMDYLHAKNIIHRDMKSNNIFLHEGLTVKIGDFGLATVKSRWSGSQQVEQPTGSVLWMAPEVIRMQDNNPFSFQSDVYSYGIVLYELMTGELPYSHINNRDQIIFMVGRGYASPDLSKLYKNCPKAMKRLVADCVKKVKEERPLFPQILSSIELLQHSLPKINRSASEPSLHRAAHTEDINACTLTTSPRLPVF

[6] = biological target: Vascular endothelial growth factor receptor 1 (Homo sapiens, UniProt P17948); experiment: Inhibition of VEGFR1 (unknown origin) by radiometric protein kinase assay
Sequence of Vascular endothelial growth factor receptor 1 (P17948 whole entry): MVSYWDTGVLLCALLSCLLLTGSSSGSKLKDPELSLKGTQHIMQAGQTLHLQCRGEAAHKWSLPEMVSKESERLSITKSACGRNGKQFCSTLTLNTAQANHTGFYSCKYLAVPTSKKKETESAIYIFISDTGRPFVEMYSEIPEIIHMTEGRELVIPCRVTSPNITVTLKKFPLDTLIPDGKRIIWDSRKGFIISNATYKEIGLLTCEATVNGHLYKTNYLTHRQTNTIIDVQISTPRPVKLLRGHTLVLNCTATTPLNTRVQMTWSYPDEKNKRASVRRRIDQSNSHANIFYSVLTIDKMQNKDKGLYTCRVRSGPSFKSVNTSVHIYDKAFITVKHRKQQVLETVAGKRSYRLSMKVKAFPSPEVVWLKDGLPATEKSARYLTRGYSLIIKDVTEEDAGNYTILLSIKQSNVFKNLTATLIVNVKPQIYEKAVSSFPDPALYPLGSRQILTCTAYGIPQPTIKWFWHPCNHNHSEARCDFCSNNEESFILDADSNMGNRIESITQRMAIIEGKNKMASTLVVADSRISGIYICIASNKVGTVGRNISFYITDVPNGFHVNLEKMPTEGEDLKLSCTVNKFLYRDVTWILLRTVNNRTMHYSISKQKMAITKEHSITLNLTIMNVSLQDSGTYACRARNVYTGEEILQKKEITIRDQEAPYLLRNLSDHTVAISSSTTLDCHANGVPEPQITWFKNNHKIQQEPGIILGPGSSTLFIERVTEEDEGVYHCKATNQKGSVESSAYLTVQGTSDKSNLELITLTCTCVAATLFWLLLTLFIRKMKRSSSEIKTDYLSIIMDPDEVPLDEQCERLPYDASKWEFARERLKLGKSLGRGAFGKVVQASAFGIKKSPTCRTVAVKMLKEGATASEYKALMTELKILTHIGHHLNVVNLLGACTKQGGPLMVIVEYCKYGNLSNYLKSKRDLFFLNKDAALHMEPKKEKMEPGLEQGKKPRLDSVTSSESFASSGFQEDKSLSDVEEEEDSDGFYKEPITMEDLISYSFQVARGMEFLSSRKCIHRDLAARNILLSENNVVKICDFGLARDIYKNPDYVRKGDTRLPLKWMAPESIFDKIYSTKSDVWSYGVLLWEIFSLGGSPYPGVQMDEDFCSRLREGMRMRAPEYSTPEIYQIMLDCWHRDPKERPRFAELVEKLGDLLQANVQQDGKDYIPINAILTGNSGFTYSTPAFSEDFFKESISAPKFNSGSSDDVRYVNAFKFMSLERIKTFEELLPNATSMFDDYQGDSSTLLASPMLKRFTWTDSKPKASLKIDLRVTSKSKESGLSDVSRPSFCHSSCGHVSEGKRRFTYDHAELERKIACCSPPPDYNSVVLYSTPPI

[7] = biological target: Mast/stem cell growth factor receptor Kit (Homo sapiens, UniProt P10721); experiment: Inhibition of c-Kit (unknown origin) by radiometric protein kinase assay
Sequence of Mast/stem cell growth factor receptor Kit (P10721 whole entry): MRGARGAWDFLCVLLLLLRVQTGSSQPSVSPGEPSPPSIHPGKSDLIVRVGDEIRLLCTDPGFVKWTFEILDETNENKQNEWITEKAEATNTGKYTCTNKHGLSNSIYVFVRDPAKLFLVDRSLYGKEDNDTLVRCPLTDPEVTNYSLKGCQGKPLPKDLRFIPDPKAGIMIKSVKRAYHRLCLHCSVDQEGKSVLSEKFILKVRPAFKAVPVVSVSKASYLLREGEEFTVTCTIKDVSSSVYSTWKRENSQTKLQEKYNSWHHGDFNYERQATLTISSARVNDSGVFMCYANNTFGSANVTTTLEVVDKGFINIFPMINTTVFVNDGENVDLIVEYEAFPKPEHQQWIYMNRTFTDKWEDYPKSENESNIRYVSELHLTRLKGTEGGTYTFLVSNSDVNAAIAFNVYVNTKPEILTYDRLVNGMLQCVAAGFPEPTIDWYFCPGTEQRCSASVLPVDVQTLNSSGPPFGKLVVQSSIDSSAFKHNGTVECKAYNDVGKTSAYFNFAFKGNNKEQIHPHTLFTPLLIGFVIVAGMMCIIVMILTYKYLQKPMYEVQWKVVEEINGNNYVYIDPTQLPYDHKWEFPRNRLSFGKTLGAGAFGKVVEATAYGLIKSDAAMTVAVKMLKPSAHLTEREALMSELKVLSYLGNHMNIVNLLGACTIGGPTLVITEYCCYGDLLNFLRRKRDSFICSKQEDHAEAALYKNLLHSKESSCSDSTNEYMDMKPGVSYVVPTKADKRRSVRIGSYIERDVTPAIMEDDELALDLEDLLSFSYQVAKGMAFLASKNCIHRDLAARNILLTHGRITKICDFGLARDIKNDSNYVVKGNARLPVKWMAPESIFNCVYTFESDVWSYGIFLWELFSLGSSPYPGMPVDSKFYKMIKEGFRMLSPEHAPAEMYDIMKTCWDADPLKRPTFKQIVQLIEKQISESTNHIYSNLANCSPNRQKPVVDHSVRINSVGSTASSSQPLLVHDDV

[8] = biological target: Hepatocyte growth factor receptor (Homo sapiens, UniProt P08581); experiment: Inhibition of c-MET (unknown origin) by radiometric protein kinase assay
[9] = biological target: Vascular endothelial growth factor receptor 2 (Homo sapiens, UniProt P35968); experiment: Inhibition of human recombinant VEGFR-2 after 1 hr using [gamma-32P]ATP
Sequence of Vascular endothelial growth factor receptor 2 (P35968 whole entry): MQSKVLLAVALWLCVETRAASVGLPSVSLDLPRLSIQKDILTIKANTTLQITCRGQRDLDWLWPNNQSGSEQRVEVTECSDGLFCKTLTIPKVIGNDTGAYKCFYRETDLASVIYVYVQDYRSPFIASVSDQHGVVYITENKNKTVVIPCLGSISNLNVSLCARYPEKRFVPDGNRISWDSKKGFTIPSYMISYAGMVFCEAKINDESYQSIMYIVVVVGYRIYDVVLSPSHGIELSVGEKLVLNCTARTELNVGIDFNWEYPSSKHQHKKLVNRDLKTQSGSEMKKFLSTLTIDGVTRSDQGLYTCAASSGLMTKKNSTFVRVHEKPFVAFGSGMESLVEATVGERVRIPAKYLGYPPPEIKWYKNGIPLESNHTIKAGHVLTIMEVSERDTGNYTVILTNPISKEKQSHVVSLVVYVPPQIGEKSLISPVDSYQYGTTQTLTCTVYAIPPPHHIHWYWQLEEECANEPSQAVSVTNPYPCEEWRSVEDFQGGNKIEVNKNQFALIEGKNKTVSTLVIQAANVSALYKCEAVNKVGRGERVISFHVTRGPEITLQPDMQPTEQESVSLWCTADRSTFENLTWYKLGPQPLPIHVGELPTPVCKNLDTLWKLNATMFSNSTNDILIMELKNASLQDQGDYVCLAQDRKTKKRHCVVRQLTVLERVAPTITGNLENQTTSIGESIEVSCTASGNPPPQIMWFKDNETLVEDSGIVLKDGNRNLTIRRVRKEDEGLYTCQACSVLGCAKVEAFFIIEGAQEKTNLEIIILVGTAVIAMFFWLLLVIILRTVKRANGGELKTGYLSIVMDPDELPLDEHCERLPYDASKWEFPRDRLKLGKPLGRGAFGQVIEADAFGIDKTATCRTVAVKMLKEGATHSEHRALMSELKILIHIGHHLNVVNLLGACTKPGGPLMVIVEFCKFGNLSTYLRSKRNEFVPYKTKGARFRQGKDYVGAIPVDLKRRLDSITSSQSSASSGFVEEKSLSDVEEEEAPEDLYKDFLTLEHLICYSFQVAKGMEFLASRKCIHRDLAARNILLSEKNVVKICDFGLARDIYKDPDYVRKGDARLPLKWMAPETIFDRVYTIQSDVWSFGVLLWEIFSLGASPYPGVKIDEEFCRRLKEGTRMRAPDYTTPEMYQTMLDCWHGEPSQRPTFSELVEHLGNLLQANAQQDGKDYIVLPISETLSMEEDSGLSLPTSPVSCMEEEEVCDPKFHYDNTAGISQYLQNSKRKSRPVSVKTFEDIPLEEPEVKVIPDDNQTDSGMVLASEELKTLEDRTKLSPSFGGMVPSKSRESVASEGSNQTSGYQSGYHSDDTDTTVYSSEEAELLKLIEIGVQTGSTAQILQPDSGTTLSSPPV
Procedure, shortened: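 Recombinant human VEGFR-2 (10 ng) was incubated for 1 h at 28 °C with varying compound concentrations. Kinase buffer: Tris 50 mM pH 7.5, BSA, MnCl2 1.5 mM, MgCl2 10 mM, DTT 2.5 mM, Na3VO4, β-glycerophosphate 5 mM. Substrate was poly(Glu4/Tyr), with ATP plus [γ-32P]ATP; final DMSO was 0.1%. The reaction was stopped with 100% TCA, wells were washed with 10% TCA, and each well was counted for 1 min.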

Sequence of Proto-oncogene tyrosine-protein kinase Src (P12931 2-536 limits assumed): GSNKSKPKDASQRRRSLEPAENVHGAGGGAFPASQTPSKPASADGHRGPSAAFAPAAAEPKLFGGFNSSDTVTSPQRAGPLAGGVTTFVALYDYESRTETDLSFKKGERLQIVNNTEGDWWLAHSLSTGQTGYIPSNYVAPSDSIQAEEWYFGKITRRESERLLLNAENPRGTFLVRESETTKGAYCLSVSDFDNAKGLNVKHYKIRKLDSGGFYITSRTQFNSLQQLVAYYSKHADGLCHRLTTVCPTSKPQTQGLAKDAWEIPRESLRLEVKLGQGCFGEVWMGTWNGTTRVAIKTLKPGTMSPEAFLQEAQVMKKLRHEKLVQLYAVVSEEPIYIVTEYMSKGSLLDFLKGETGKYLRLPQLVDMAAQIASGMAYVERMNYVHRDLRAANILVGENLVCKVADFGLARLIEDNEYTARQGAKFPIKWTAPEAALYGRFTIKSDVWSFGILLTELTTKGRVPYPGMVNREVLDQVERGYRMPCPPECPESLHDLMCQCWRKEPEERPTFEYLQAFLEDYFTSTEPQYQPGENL

| SMILES | IC50 [1] | IC50 [2] | IC50 [3] | IC50 [4] | IC50 [5] | IC50 [6] | IC50 [7] | IC50 [8] | IC50 [9] |
| --- | --- | --- | --- | --- | --- | --- | --- | --- | --- |
| Fc1ccc(Nc2ncnc3ccccc23)cc1Cl | 0.03 µM |  |  |  |  |  |  |  |  |
| COc1cc2ncnc(Oc3ccc(NC(=O)Nc4cccc(Br)c4)cc3)c2cc1OC |  | 5.47 µM | 9 nM | 5 nM | 0.93 µM | 46 nM | 16 nM | 2.31 µM |  |
| Fc1ccc(Nc2ncnc3sccc23)cc1Cl | 2.98 µM |  |  |  |  |  |  |  |  |
| Fc1ccc(Nc2ncnc3sc4c(c23)CCCC4)cc1Cl | 1.33 µM |  |  |  |  |  |  |  | > 10000 nM |
| CCOC(=O)Nc1ccc(Nc2ncnc3ccccc23)cc1C | > 10 µM |  |  |  |  |  |  |  |  |
| CCOC(=O)Nc1ccc(Nc2ncnc3sc4c(c23)CCCC4)cc1C | > 10 µM |  |  |  |  |  |  |  | > 10000 nM |
| COc1cc2ncnc(Nc3ccc(NC(=O)Nc4cccc(Br)c4)cc3)c2cc1OC | 7.71 µM |  |  |  |  |  | 3 nM |  | 12 nM |
| O=C(Nc1ccc(Nc2ncnc3ccccc23)cc1)Nc1cccc(Br)c1 | > 10 µM | > 10 µM | 47 nM | 850 nM | > 10 µM | 5750 nM | 1 nM | > 10 µM | 91 nM |
| O=C(Nc1ccc(Nc2ncnc3sccc23)cc1)Nc1cccc(Br)c1 | > 10 µM | > 10 µM | 1980 nM | 2120 nM | 4.02 µM | > 10000 nM | 1 nM | > 10 µM |  |
| O=C(Nc1ccc(Nc2ncnc3sc4c(c23)CCCC4)cc1)Nc1cccc(Br)c1 | 3.95 µM | 7.64 µM | 420 nM | 2820 nM | > 10 µM | 7150 nM | 6 nM | > 10 µM | 310 nM |
| Fc1ccc(Oc2ncnc3ccccc23)cc1Cl | 0.59 µM |  |  |  |  |  |  |  |  |
| Fc1ccc(Oc2ncnc3sc4c(c23)CCCC4)cc1Cl | > 10 µM |  |  |  |  |  |  |  | 3500 nM |
| CCOC(=O)Nc1ccc(Oc2ncnc3cc(OC)c(OC)cc23)cc1C | > 10 µM |  |  |  |  |  |  |  |  |
| CCOC(=O)Nc1ccc(Oc2ncnc3ccccc23)cc1C | > 10 µM |  |  |  |  |  |  |  | 710 nM |
| CCOC(=O)Nc1ccc(Oc2ncnc3sccc23)cc1C | > 10 µM |  |  |  |  |  |  |  |  |
| COc1cc2ncnc(Oc3ccc(NC(=O)Nc4cccc(Br)c4)c(Cl)c3)c2cc1OC | > 10 µM |  |  |  |  |  |  |  |  |
| O=C(Nc1ccc(Oc2ncnc3ccccc23)cc1)Nc1cccc(Br)c1 | > 10 µM | > 10 µM | 7 nM | 320 nM | 6.22 µM | 650 nM | 14 nM | > 10 µM | 8 nM |
| O=C(Nc1ccc(Oc2ncnc3sccc23)cc1)Nc1cccc(Br)c1 | > 10 µM | > 10 µM | 6 nM | 570 nM | > 10 µM | 1080 nM | 11 nM | > 10 µM | 18 nM |
| Cc1cc(Oc2ncnc3sccc23)ccc1NC(=O)Nc1cccc(Br)c1 | > 10 µM |  |  |  |  |  |  |  |  |
| O=C(Nc1cccc(Br)c1)Nc1ccc(Oc2ncnc3sccc23)cc1Cl | > 10 µM |  |  |  |  |  |  |  |  |
| O=C(Nc1ccc(Oc2ncnc3sc4c(c23)CCCC4)cc1)Nc1cccc(Br)c1 | > 10 µM | 8.46 µM | 1020 nM | 2300 nM | 5.84 µM | 1700 nM | 17 nM | > 10 µM | 11 nM |
| Cc1cc(Oc2ncnc3sc4c(c23)CCCC4)ccc1NC(=O)Nc1cccc(Br)c1 | 3.29 µM |  |  |  |  |  |  |  | 34 nM |
| O=C(Nc1cccc(Br)c1)Nc1ccc(Oc2ncnc3sc4c(c23)CCCC4)cc1Cl | 1.26 µM |  |  |  |  |  |  |  | 15 nM |
